In ChEMBL document CHEMBL1129359, “Alkyl and alkoxyethyl antineoplastic phospholipids” (J Med Chem, 1996):
In brackets after ≈: the same amount, converted by molar mass. Activity calls are given as the source filed them. The rule behind the calls is not given here.

Tests used:
[1] = In vitro cytotoxic effect in 1 of 6 human tumor xenografts, RXF; format: functional
Method in brief: (§1)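 Double-layer soft-agar clonogenic assay. Tumor cells come from human tumor xenografts serially passaged in nude mice. Cells are dispersed with collagenase 0.05%, DNase 0.07% and hyaluronidase 0.1% (37 °C, 30 min), sieved, and viability is checked by trypan blue. 20 000–200 000 cells go in 0.4% agar over a 0.7% agar base in IMDM with 20% FCS. Drug is overlaid continuously for at least 1 week.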

[2] = test system: panel of six human tumor xenografts (Homo sapiens); experiment: In vitro cytotoxicity in six human tumor xenografts.
[3] = molecular target: T1, M-phase inducer phosphatase 1 (Homo sapiens, UniProt P30304); experiment: Inhibition of Cell division cycle 25 (Cdc25) phosphatase
T1 sequence (P30304 whole entry): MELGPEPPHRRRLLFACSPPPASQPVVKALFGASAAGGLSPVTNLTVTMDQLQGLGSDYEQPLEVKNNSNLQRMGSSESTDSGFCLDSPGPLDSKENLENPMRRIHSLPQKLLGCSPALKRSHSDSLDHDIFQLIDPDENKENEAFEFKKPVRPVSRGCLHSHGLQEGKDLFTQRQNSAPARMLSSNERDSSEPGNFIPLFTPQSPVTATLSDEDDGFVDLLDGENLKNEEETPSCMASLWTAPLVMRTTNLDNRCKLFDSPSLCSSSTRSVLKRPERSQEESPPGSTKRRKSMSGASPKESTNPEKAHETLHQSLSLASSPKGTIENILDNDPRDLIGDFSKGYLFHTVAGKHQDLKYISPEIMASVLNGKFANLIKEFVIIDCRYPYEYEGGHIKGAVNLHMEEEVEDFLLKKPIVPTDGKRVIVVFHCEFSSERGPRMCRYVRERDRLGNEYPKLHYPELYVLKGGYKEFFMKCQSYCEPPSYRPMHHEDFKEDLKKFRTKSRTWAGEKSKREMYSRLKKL
Method in brief: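 Enzyme is GST-human cdc25A fusion expressed in E. coli and purified on glutathione-agarose. Enzyme and DTT in Tris buffer are preincubated 15 min at 37 °C. The reaction starts with p-nitrophenyl phosphate (500 mM stock) and runs 60 min at 37 °C. Absorbance is read at 405 nm, and the no-enzyme blank is subtracted.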

[4] = test system: RXF 423; experiment: In vitro cytotoxicity against human tumor xenograft RXF 423 renal cancer; format: functional; method in brief: as §1
[5] = test system: OVXF1023 cell line; experiment: In vitro cytotoxicity against human tumor xenograft OVXF1023 ovarian adenocarcinoma; format: functional; method in brief: as §1
[6] = test system: LXFL 529; experiment: In vitro cytotoxicity against human tumor xenograft LXFL 529 Nonsmall cell lung carcinoma; format: functional; method in brief: as §1
[7] = In vitro cytotoxic effect in 2 of 6 human tumor xenografts, LXFS and RXF; format: functional; method in brief: as §1
[8] = test system: MEXF989; experiment: In vitro cytotoxicity against human tumor xenograft MEXF 989 melanoma; format: functional; method in brief: as §1
[9] = test system: CXF1103; experiment: In vitro cytotoxicity against human tumor xenograft CXF 1103 colorectal adenocarcinoma; format: functional; method in brief: as §1
[10] = test system: LXFS538; experiment: In vitro cytotoxicity against human tumor xenograft LXFS 538 small cell lung carcinoma; format: functional; method in brief: as §1
[11] = test system: LXFL 529/ LXFS 538; experiment: In vitro cytotoxicity in nonsmall cell lung carcinoma cell line LXFL 529 and small cell lung carcinoma cell line LXFS 538 human tumor xenografts.; format: functional; method in brief: as §1
[12] = In vitro cytotoxic effect in 1 of 6 human tumor xenografts, LXFS; format: functional; method in brief: as §1
[13] = In vitro cytotoxic effect in 2 of 6 human tumor xenografts, LXFL and LXFS; format: functional; method in brief: as §1
[14] = In vitro cytotoxic effect in 3 of 6 human tumor xenografts, LXFS, MEXF and RXF; format: functional; method in brief: as §1
[15] = molecular target: Cyclin-dependent kinase 1 (starfish); experiment: Inhibition of Cell division cycle 2 (cdc2) kinase
[16] = In vitro cytotoxic effect in 0 of 6 human tumor xenografts; format: functional; method in brief: as §1
[17] = In vitro cytotoxic effect in 2 of 6 human tumor xenografts, LXFE and RXF; format: functional; conditions: in the assay text read “LXFL” for “LXFE”; method in brief: as §1
[18] = In vitro cytotoxic effect in 4 of 6 human tumor xenografts, LXFL, LXFS, MEXF and OVXF; format: functional; method in brief: as §1

Row | IC50 [3] [µM] | Structure (SMILES) | Mean IC70 [2] [µg/mL] | IC70 [4] [µg/mL] | IC70 [5] [µg/mL] | IC70 [6] [µg/mL] | IC70 [8] [µg/mL] | IC70 [9] [µg/mL] | IC70 [10] [µg/mL] | Mean IC70 [11] [µg/mL] | further results
1 | 290 | CCCCCCCCCCCCCCOP(=O)([O-])OCC[N+]1(C)CCOCC1 | >10 | – | – | – | – | – | – | – | Cytotoxicity [1]: Weak activity
2 | 380 | CCCCCCCCCCCCCCOCCOP(=O)([O-])OCC[N+]1(C)CCOCC1 | – | 6.74 (≈ 14.5 µM) | > 10 | 10 (≈ 21.5 µM) | > 10 | > 10 | 5.85 (≈ 12.6 µM) | 8.6 | Cytotoxicity [7]: Weak activity
3 | > 1000 | CCCCCCCCCCCCOP(=O)([O-])OCC[N+]1(C)CCCCC1 | >10 | – | – | – | – | – | – | – | Cytotoxicity [12]: Weak activity
4 | 100 | CCCCCCCCCCCCCCCCOCCOP(=O)([O-])OCC[N+]1(C)CCCCC1 | – | 10 (≈ 20.3 µM) | > 10 | 5.38 (≈ 10.9 µM) | > 10 | > 10 | 4.54 (≈ 9.23 µM) | 7.9 | Cytotoxicity [13]: Weak activity
5 | 610 | CCCCCCCCCCCCOCCOP(=O)([O-])OCC[N+]1(C)CCOCC1 | – | – | – | – | – | – | – | >10 | Cytotoxicity [12]: Weak activity
6 | 1000 | CCCCCCCCCCCCCCCCOCCOP(=O)([O-])OCC[N+]1(C)CCOCC1 | – | 4.76 (≈ 9.64 µM) | > 10 | 10.4 (≈ 21 µM) | 8.76 (≈ 17.7 µM) | > 10 | 5.12 (≈ 10.4 µM) | 7.8 | Cytotoxicity [14]: Weak activity
7 | 490 | CCCCCCCCCCCCCCOP(=O)([O-])OCC[N+]1(C)CCCCC1 | >10 | – | – | – | – | – | – | – | IC50 [15]: > 1000 µM; NA [16]: inactive
8 | 500 | CCCCCCCCCCCCOP(=O)([O-])OCC[N+]1(C)CCOCC1 | >10 | – | – | – | – | – | – | – | NA [16]: inactive
9 | 40 | CCCCCCCCCCCCCCCCOP(=O)([O-])OCC[N+]1(C)CCOCC1 | >10 | – | – | – | – | – | – | – | Cytotoxicity [1]: Weak activity
10 | 300 | CCCCCCCCCCCCCCOCCOP(=O)([O-])OCC[N+]1(C)CCCCC1 | – | – | – | – | – | – | – | >10 | Cytotoxicity [12]: Weak activity
11 | 25 | CCCCCCCCCCCCCCCCOP(=O)([O-])OCC[N+](C)(C)C [MILTEFOSINE] | 8 | 2.75 (≈ 6.76 µM) | > 10 | 9.57 (≈ 23.5 µM) | > 10 | > 10 | > 10 | – | Cytotoxicity [17]: Weak activity
12 | 460 | CCCCCCCCCCCCCCCCOP(=O)([O-])OCC[N+]1(C)CCCCC1 | 5.6 | 10 (≈ 22.3 µM) | 7.8 (≈ 17.4 µM) | 4.33 (≈ 9.67 µM) | 4.64 (≈ 10.4 µM) | > 10 | 1.9 (≈ 4.23 µM) | – | Cytotoxicity [18]: Weak activity
